Source: PubChem (several laboratories)
SUMO1 PPI mod = alters human SUMO1 binding to SIM partners. P63165. SUMO1 binding to a labelled peptide, TR-FRET, 1 h. inhibition, % at 20 µM. 0.33% of 360,000 active; in the data active = inhibition above about 37%
Scp1 inh = inhibitors of human Scp-1 phosphatase. inhibition, % at 20 µM. AID 493091. Q9GZU7. Recombinant Scp1, phosphopeptide, malachite green phosphate absorbance. 0.88% of 340,000 active;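 active = inhibition above about 50% at 20 µM, limit read from the data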;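 note: plate controls were DMSO wells with enzyme for no effect and wells lacking enzyme for full effect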
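Incubation: 45 min enzyme reaction at room temperature / System: truncated SCP-1 phosphatase (76-261aa) / Reagent: Phospho 17-mer peptide substrate / Buffer or medium: Acidic Tris acetate buffer with magnesium and detergent / Signal: absorbance at 630 nm / Doses: one concentration, 20 µM, with 1.0% DMSO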
LMPTP block = blocks human LMPTP phosphatase. 0.22% of 360,000 active. inhibition, % at 20 µM. recombinant LMPTP-A, OMFP fluorogenic substrate, fluorescence intensity. P24666;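 active = compounds that cut the enzyme signal by at least half of the control window in the single-dose screen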;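 note: plate controls were DMSO wells with enzyme plus substrate for no effect and substrate without enzyme for full effect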
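Assay system: LMPTP-A, protein tyrosine phosphatase of low molecular weight / Medium: pH 6.0 Bis-Tris buffer with DTT and Triton X-100 / Schedule: 50 min enzyme reaction at room temperature, protected from light / Measured by: endpoint fluorescence intensity from OMFP dephosphorylation / Read-out basis: % inhibition relative to no-enzyme and uninhibited control wells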
GRK2 inh = human GRK2 inhibition via aptamer displacement; P25098; inhibition of aptamer binding, % at 10 µM; bead flow cytometry, FAM-aptamer displacement from GRK2; 0.59% of 330,000 active;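 active = inhibition of aptamer binding above 40%, roughly 3 SD of noise, on plates passing a quality check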;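 note: median bead fluorescence of bound FAM aptamer so fluorescent compounds give negative values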
DNMT1 block = inhibitors of human DNMT1; P26358; 0.83% of 360,000 active; inhibition (reported as % activation of signal), % at 10 µM; DNMT1 molecular beacon, Hinp1I cleavage, fluorescence; in the data active = inhibition above about 50%
Target sequence (P26358 504-1616 limits assumed): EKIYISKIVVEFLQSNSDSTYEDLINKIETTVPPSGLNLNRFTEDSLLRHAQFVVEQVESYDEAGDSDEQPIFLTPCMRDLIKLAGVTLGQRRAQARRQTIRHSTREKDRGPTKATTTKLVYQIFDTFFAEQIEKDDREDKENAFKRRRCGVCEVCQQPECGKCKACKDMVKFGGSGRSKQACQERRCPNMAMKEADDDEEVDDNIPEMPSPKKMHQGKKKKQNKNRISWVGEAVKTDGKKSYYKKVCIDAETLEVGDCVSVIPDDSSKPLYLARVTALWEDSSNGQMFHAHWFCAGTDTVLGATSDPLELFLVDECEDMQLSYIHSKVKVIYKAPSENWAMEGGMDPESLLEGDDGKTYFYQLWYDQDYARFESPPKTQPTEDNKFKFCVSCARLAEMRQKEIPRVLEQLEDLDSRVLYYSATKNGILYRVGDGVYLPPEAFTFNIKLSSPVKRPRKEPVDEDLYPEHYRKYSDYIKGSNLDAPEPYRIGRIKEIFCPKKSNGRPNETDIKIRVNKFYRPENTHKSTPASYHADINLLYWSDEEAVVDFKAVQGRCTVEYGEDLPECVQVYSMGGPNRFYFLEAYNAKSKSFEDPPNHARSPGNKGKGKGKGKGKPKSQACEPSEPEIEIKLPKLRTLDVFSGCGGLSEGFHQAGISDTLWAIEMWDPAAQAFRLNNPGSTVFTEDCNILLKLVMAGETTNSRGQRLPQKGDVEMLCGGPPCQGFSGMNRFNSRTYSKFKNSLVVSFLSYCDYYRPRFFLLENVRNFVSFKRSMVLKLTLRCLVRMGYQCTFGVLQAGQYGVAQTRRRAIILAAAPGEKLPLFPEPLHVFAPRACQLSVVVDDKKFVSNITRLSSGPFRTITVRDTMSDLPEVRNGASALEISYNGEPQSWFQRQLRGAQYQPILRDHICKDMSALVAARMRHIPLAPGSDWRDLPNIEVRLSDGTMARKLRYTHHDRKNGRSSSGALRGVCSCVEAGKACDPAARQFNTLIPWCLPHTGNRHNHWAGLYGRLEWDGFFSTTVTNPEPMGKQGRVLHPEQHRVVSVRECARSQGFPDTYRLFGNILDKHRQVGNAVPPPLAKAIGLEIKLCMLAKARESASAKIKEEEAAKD
STEP inh = inhibitors of human striatal-enriched phosphatase STEP; inhibition, % at 20 µM; 0.25% of 360,000 active; P54829; recombinant STEP, OMFP fluorogenic substrate, fluorescence;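 active = inhibition at 20 µM, scaled per plate between control wells, above about 37%, limit read from the data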;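 note: 0% = DMSO with enzyme and substrate and 100% = substrate only without enzyme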
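Measure: Control-normalized % inhibition with plate pattern correction | Test system: STEP phosphatase, cell-free reaction | Medium: pH 6.0 Bis-Tris with DTT and Tween 20 | Technique: Fluorescence, 480/540 nm | Times: Reaction 20 min, ambient temperature | Doses: Single compound dose of 20 µM, 1% DMSO final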
GRK2 CP1 = confirmation of human GRK2 inhibitors displacing RNA aptamer; shares compounds with GRK2 inh; bead-bound GRK2, FAM-aptamer displacement, flow cytometry; aptamer displacement, % at 10 µM; 4% of 2,000 active;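 active = aptamer displacement above 40%, near three times the noise of non-fluorescent compounds, on plates passing quality checks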;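 note: negative values mostly reflect intrinsic compound fluorescence rather than true enhancement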
Aptamer quench = fluorescent aptamer quenching in GRK2 counter-screen dose response; shares compounds with GRK2 inh; Fluorescent RNA aptamer beads, flow cytometry; hits give high values; fluorescence change (kMESF span), kMESF (test concentration not listed); 110 tested, under 10 active; AID 504521;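 active = compounds whose bead fluorescence drops by more than 37 kMESF across the dose range, marking them as dye quenchers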
Aptamer quench SP = quenches fluorescent RNA aptamer, GRK2 hit artifact; fluorescence response (% of DMSO), % at 10 µM; shares compounds with GRK2 inh; Carboxyfluorescein RNA aptamer on beads, flow cytometry quenching; hits give low values; 2,000 tested, under 10 active;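 active = compounds that quench the bead-bound fluorescent RNA probe, cutting fluorescence to under half of the solvent control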;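 note: counterscreen run without GRK2 so only probe quenching by compound is measured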
GRK2 CP2 = human GRK2 inhibition confirmation, cherry pick 2; AID 504782; bead-bound GRK2, FAM-aptamer displacement, flow cytometry; 360 tested, under 10 active; inhibition of aptamer binding, % at 10 µM; shares compounds with GRK2 inh;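 active = inhibition of aptamer binding above 40%, about triple the noise seen with nonglowing compounds, on plates passing quality control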;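 note: negative values mostly come from compounds that fluoresce themselves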
FAM quench CP2 = quenches fluorescent RNA aptamer, GRK2 hit artifact. shares compounds with GRK2 inh. carboxyfluorescein RNA aptamer beads, flow cytometry quenching; hits give low values. fluorescence response vs DMSO, % at 10 µM. 360 tested, under 10 active. AID 588494;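 active = response vs DMSO under 50%, meaning signal dropped by over half, treated as fluorescence quencher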;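 note: labelled aptamer on streptavidin beads without GRK2 as a quench counter-screen; 100% = bead fluorescence of DMSO wells and lower means quenching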
Active calls of the source: *; / = no result shown. Compounds with a hit are over-represented: about 2.1% of the library has one in this group of screens.

SMILES	SUMO1 PPI mod	Scp1 inh	LMPTP block	GRK2 inh	DNMT1 block	STEP inh	GRK2 CP1	Aptamer quench SP	others
COc1cc(/C=C/c2nc3ccccc3c(=O)n2-c2ccccc2O)ccc1O	-12	-12	1	48*	-3	-2	-42	106
COc1cc(C2SCC(=O)Nc3c2c(C)nn3-c2ccccc2)cc(OC)c1OC (configuration not stated)	1	-3	0	2	1	0	/	/
C=C1C(=O)O[C@@H]2C[C@@H](C)[C@H]3C=CC(=O)[C@]3(O)C[C@@H]12	53*	-8	1	0	-31	-1	/	/
CCN1CCC2(CC1)NC(CO)(CO)CO2	3	-3	-3	48*	2	2	-1	91
CCc1nc2ccc(N3CCN(C)CC3)cc2nc1CC	7	4	-2	100*	-2	1	-3	99
O=C1NC(=S)SC1=Cc1ccc(N(CCCl)CCCl)cc1	6	-5	3	/	25	-57	/	/
O=C1NC(=S)NC(=O)C1=Cc1cccc2cc3ccccc3cc12	-15	-7	-1	/	17	0	/	/
Cc1ccc2c(c1)C1CN(C)CCC1N2C(=O)Cc1cccs1 (configuration not stated)	2	-5	0	6	-4	-2	/	/
CC(C(N)=O)N1CC(c2ccc(Cl)cc2)CC1=O (configuration not stated)	1	-3	0	50*	1	3	1	98
C[C@]12CCC3C(CC[C@H]4C[C@H](O)CC[C@]34C)C1CC(=O)[C@@H]2O (some centres not stated)	1	0	0	100*	4	1	-4	98
Cc1ccc2c(c1)C1CN(C)CCC1N2C(=O)COc1ccc(S(=O)(=O)N2CCOCC2)cc1 (configuration not stated)	-3	-5	0	0	-5	6	-3	102
Cc1ccc2c(c1)C1CN(C)CCC1N2C(=O)/C=C/c1ccc2c(c1)OCO2 (configuration not stated)	-12	-7	-1	64*	-1	2	-7	97
CN1C2CCC1/C(=C/c1ccccn1)C(=O)/C2=C\c1ccccn1	7	-2	-1	92*	4	0	2	110
COc1c(O)cc2c(c1OC)-c1ccc(SC)c(=O)cc1C(NC(C)=O)CC2 (configuration not stated)	-28	5	-1	/	-6	-1	/	/
Cn1ncnc2c(=O)n(C)c(=O)nc1-2	29	-8	75*	61*	109*	85*	73*	87	Aptamer quench=-1.8
Cc1ccc2c(c1)C1C[N+](C)(CC(=O)c3ccc(Cl)cc3Cl)CCC1N2C(=O)c1ccc(F)cc1 (configuration not stated)	-11	95*	0	0	7	-2	/	/
CC1(C)OC(c2ccccc2)=C/C(=C/C=C2C(=O)NC(=S)NC2=O)O1	/	-5	/	48*	/	/	22	107
O=P1(c2ccccc2)CC=CC1	-3	/	-1	/	3	1	/	/
CCOC(=O)[C@]12Cc3cc(Cl)ccc3[C@H]1N(C1CCCCC1)C(=O)c1ccccc12	9	/	4	/	/	/	/	/
COc1ccc(C(=O)C23CN4CN(CN(C4)C2)C3)cc1	0	-3	0	43*	2	-2	-9	100
C=C1C(=O)OC2CC3(C)OC3CCC(C)=CC(OC(C)=O)C12 (configuration not stated)	7	-3	0	/	-1	-2	/	/
CCOc1ccc(N=Cc2c(O)n(CCc3ccc(OC)c(OC)c3)c(=O)[nH]c2=O)cc1	-5	-11	-3	100*	-38	-3	-5	97
Cc1cc(=O)oc2cc(OCC(=O)N3CCN(C(C)c4ccccc4)CC3)c(Cl)cc12 (configuration not stated)	-12	-12	-4	0	-1	-5	-23	96
CC[C@]12CC[C@H](O)CC1=CCC1C2CC[C@]2(C)C(=O)CCC12 (some centres not stated)	0	-4	1	42*	2	1	/	/	GRK2 CP2=12;FAM quench CP2=101
CC[N+]12CCC(CC1)C(C(O)(c1ccccc1)c1ccccc1)C2 (configuration not stated)	4	-1	-1	0	2	3	/	/
SMILES	SUMO1 PPI mod	Scp1 inh	LMPTP block	GRK2 inh	DNMT1 block	STEP inh	GRK2 CP1	Aptamer quench SP	others
CCc1ccc(N2C(=O)NC(=O)/C(=C\C=C\c3ccco3)C2=O)cc1	12	11	4	10	138*	1	/	/
O=C(O)Cn1cc(/C=C2\C(=O)NC(=O)N(Cc3ccco3)C2=O)c2ccccc21	27	53*	5	34	90*	7	/	/
Cc1nn(-c2ccccc2)c2c1C(c1ccc3c(c1)OCO3)SCC(=O)N2 (configuration not stated)	-2	-5	-2	26	2	3	2	104
N#CC1c2ccccc2-n2nncc2CN1Cc1cc(Cl)cc(Cl)c1 (configuration not stated)	4	-4	2	/	-2	0	/	/
Nc1ccc2ccc3cccc[n+]3c2c1	-14	0	39	52*	109*	-35	6	44*
CCOC(=O)c1ccccc1C(=O)OCC	3	-12	-2	4	6	-3	/	/
O=c1[nH]c(=S)n(-c2ccccc2)c(O)c1C=NCCN1CCNCC1	0	-13	-5	89*	-1	3	-1	99
CC(=O)OC1C(O)C2=C3C4(C)C1C(C)(C)C(=O)CC4C3(O)C(OC(C)=O)C1(CC1C)C2=O (configuration not stated)	1	/	-1	/	/	/	/	/
Cc1ccc(N2C(=O)NC(=O)/C(=C/c3cnn(-c4ccc(C)cc4)c3)C2=O)cc1	5	-8	-1	4	2	1	/	/
CCOc1cc(C(=O)N2CCC3(CC2)OCCO3)cc(OCC)c1OCC	-1	-3	-1	62*	0	-4	-2	105
CC(C)CN1Cc2ccccc2-n2nncc2C1	-3	/	-1	/	3	-2	/	/
